From ChEMBL document CHEMBL3227917, “Structure-activity relationships of dimeric Catharanthus alkaloids. 2. Experimental antitumor activities of N-substituted deacetylvinblastine amide (vindesine) sulfates” (J Med Chem, 1979)

Legend:
[1] = Antitumor activity against mouse Gardner lymphosarcoma allografted in C3H mouse assessed as tumor growth inhibition at 0.20 mg/kg, ip administered daily for 8 to 10 days; assay type: functional; conditions: route intraperitoneal, read-out: TGI
How it was run: (§1)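 Gardner lymphosarcoma in C3H mice; sulfate salts unless noted, given ip daily for 8–10 days, treatment starting 8 days after tumor implantation. Tumor growth inhibition scored as –, 0–25%; +, 26–50%; ++, 51–75%; +++, 76–100%; T, lethal to ≥5 of 10 animals per group. Average of one or more tests.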

[2] = Antitumor activity against mouse Ridgway osteogenic sarcoma allografted in AKR mouse assessed as tumor growth inhibition at 0.30 mg/kg, ip administered daily for 8 to 10 days compound treatment commenced 8 days after tumor implantation; assay type: functional; conditions: route intraperitoneal, read-out: TGI
[3] = Antitumor activity against mouse Gardner lymphosarcoma allografted in C3H mouse assessed as tumor growth inhibition at 0.40 mg/kg, ip administered daily for 8 to 10 days; assay type: functional; conditions: route intraperitoneal, read-out: TGI; how it was run: as §1
[4] = Dissociation constant, pKa of the compound; assay type: physicochemical
How it was run: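 Electrometric titration in 66% aqueous DMF.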

[5] = Antitumor activity against mouse Ridgway osteogenic sarcoma allografted in AKR mouse assessed as tumor growth inhibition at 0.10 mg/kg, ip administered daily for 8 to 10 days compound treatment commenced 8 days after tumor implantation; assay type: functional; conditions: route intraperitoneal, read-out: TGI
Mus musculus [6] = assay: Toxicity in C3H mouse allografted with mouse Gardner lymphosarcoma assessed as lethality at 0.30 mg/kg, ip administered daily for 8 to 10 days; assay type: organism-based; design: dose 0.3 mg/kg, route intraperitoneal; conditions: in vivo, 0.3 mg/kg
How it was run: (§2)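 Tumor-bearing mice given sulfate salts ip daily for 8–10 days; values are the average of one or more tests. Toxic means lethal to ≥5 of 10 animals per group.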

[7] = Antitumor activity against mouse Gardner lymphosarcoma allografted in C3H mouse assessed as tumor growth inhibition at 0.10 mg/kg, ip administered daily for 8 to 10 days; assay type: functional; conditions: route intraperitoneal, read-out: TGI; how it was run: as §1
[8] = Antitumor activity against mouse Ridgway osteogenic sarcoma allografted in AKR mouse assessed as tumor growth inhibition at 0.20 mg/kg, ip administered daily for 8 to 10 days compound treatment commenced 8 days after tumor implantation; assay type: functional; conditions: route intraperitoneal, read-out: TGI
[9] = Antitumor activity against mouse Ridgway osteogenic sarcoma allografted in AKR mouse assessed as tumor growth inhibition at 0.40 mg/kg, ip administered daily for 8 to 10 days compound treatment commenced 8 days after tumor implantation; assay type: functional; conditions: route intraperitoneal, read-out: TGI
[10] = Antitumor activity against mouse Gardner lymphosarcoma allografted in C3H mouse assessed as tumor growth inhibition at 0.30 mg/kg, ip administered daily for 8 to 10 days; assay type: functional; conditions: route intraperitoneal, read-out: TGI; how it was run: as §1
Mus musculus [11] = assay: Toxicity in C57BL/6 mouse allografted with mouse B16 cells assessed as animal death at 1.20 mg/kg, ip administered on days 1,5 and 9; assay type: organism-based; design: dose 1.2 mg/kg, route intraperitoneal; conditions: in vivo, 1.2 mg/kg
How it was run: (§3)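 B16 melanoma cells (10⁶ inoculum) implanted ip in C57BL/6 mice; groups of 10. Sulfate salts unless noted, given ip on days 1, 5 and 9. Single test. Survival prolongation is expressed as percent versus controls, with survivors counted on day 60. Toxic means deaths of ≥5 of 10 animals before the first control death.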

CHO [12] = assay: Mitotic arrest in CHO cells assessed as increase in cell accumulation at 0.002 ug/ml; assay type: functional, Cricetulus griseus
How it was run: (§4)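 Chinese hamster ovary cells in tissue culture, scored for mitotic arrest as increase in cells in mitotic arrest over control: +++, 40–50%; ++, 15–40%; +, 10–15%; ±, 7–10%; –, 3–7%. Cytotoxicity noted separately.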

CHO [13] = assay: Mitotic arrest in CHO cells assessed as increase in cell accumulation at 0.02 ug/ml; assay type: functional, Cricetulus griseus; how it was run: as §4
P388/VCR [14] = assay: Antitumor activity against mouse P388/VCR cells allografted in B6D2F1 mouse assessed as increase in host lifespan at 1.20 mg/kg, ip administered on days 1, 5 and 9; assay type: functional; conditions: dose 1.2 mg/kg; route intraperitoneal
How it was run: (§5)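 P388/VCR leukemia in groups of 10 B6D2F1 mice, run at Lilly using the cell strain received from NCI. Sulfate salts given ip on days 1, 5 and 9. Read-out is percent increase in lifespan.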

Mus musculus [15] = assay: Toxicity in C3H mouse allografted with mouse Gardner lymphosarcoma assessed as lethality at 0.40 mg/kg, ip administered daily for 8 to 10 days; assay type: organism-based; design: dose 0.4 mg/kg, route intraperitoneal; conditions: in vivo, 0.4 mg/kg; how it was run: as §2
B16 [16] = assay: Antitumor activity against mouse B16 cells allografted in C57BL/6 mouse assessed as prolongation of host survival at 0.90 mg/kg, ip administered on days 1,5 and 9; assay type: functional; conditions: route intraperitoneal; how it was run: as §3
P388/VCR [17] = assay: Antitumor activity against mouse P388/VCR cells allografted in B6D2F1 mouse assessed as increase in host lifespan at 0.60 mg/kg, ip administered on days 1, 5 and 9; assay type: functional; conditions: dose 0.6 mg/kg; route intraperitoneal; how it was run: as §5
B16 [18] = assay: Antitumor activity against mouse B16 cells allografted in C57BL/6 mouse assessed as prolongation of host survival at 0.60 mg/kg, ip administered on days 1,5 and 9; assay type: functional; conditions: route intraperitoneal; how it was run: as §3
CHO [19] = assay: Mitotic arrest in CHO cells assessed as increase in cell accumulation at 0.2 ug/ml; assay type: functional, Cricetulus griseus; how it was run: as §4
P388/VCR [20] = assay: Antitumor activity against mouse P388/VCR cells allografted in B6D2F1 mouse assessed as increase in host lifespan at 0.90 mg/kg, ip administered on days 1, 5 and 9; assay type: functional; conditions: dose 0.9 mg/kg; route intraperitoneal; how it was run: as §5
[21] = Antitumor activity against mouse P1534 cells allografted in DBA2 mouse assessed as tumor growth inhibition at 0.20 mg/kg, ip administered daily for 8 to 10 days; assay type: functional; conditions: route intraperitoneal, read-out: TGI
How it was run: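 P1534(J) leukemia implanted sc in DBA2 mice; sulfate salts dosed ip daily for 8–10 days. Growth inhibition scored –, 0–25%; +, 26–50%; ++, 51–75%; +++, 76–100%; T, lethal to ≥5 of 10 animals per group. Average of one or more tests.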

Mus musculus [22] = assay: Toxicity in C3H mouse allografted with mouse Gardner lymphosarcoma assessed as lethality at 0.5 mg/kg, ip administered daily for 8 to 10 days; assay type: organism-based; design: dose 0.5 mg/kg, route intraperitoneal; conditions: in vivo; how it was run: as §2

CC[C@]1(O)C[C@H]2CN(CCc3c([nH]c4ccccc34)[C@@](C(=O)OC)(c3cc4c(cc3OC)N(C)[C@H]3[C@@](O)(C(=O)NCCN)[C@H](O)[C@]5(CC)C=CCN6CC[C@]43[C@@H]65)C2)C1
inhibition in vivo at 0.2 mg/kg [1]: 0% | inhibition in vivo at 0.3 mg/kg [2]: 0% | inhibition in vivo at 0.4 mg/kg [3]: 0% | pKa [4]: 9.48 | inhibition in vivo at 0.1 mg/kg [5]: 0%

CC[C@]1(O)C[C@H]2CN(CCc3c([nH]c4ccccc34)[C@@](C(=O)OC)(c3cc4c(cc3OC)N(C)[C@H]3[C@@](O)(C(=O)NCC#N)[C@H](O)[C@]5(CC)C=CCN6CC[C@]43[C@@H]65)C2)C1.O=S(=O)(O)O
inhibition in vivo at 0.2 mg/kg [1]: 76% | inhibition in vivo at 0.3 mg/kg [2]: 26% | Activity (Mus musculus [6]): Toxic | inhibition in vivo at 0.1 mg/kg [7]: 0% | inhibition in vivo at 0.1 mg/kg [5]: 0%

CC[C@]1(O)C[C@H]2CN(CCc3c([nH]c4ccccc34)[C@@](C(=O)OC)(c3cc4c(cc3OC)N(C)[C@H]3[C@@](O)(C(=O)NCc5ccccc5)[C@H](O)[C@]5(CC)C=CCN6CC[C@]43[C@@H]65)C2)C1
inhibition in vivo at 0.2 mg/kg [1]: 26% | inhibition in vivo at 0.2 mg/kg [8]: 0% | inhibition in vivo at 0.4 mg/kg [3]: 0% | inhibition in vivo at 0.1 mg/kg [5]: 0% | inhibition in vivo at 0.4 mg/kg [9]: 76% | inhibition in vivo at 0.3 mg/kg [10]: 0%

CC[C@]1(O)C[C@H]2CN(CCc3c([nH]c4ccccc34)[C@@](C(=O)OC)(c3cc4c(cc3OC)N(C)[C@H]3[C@@](O)(C(=O)NCCSC)[C@H](O)[C@]5(CC)C=CCN6CC[C@]43[C@@H]65)C2)C1.O=S(=O)(O)O
Activity (Mus musculus [11]): Toxic | inhibition in vivo at 0.2 mg/kg [1]: 0% | Activity (CHO [12]): 3% | Activity (CHO [13]): 15% | Activity (P388/VCR [14]): 6% | Activity (Mus musculus [15]): Toxic | survival at 0.9 mg/kg (B16 [16]): 58% | Activity (P388/VCR [17]): 20% | survival at 0.6 mg/kg (B16 [18]): 163% | Activity (CHO [19]): 15% | inhibition in vivo at 0.1 mg/kg [7]: 0% | Activity (P388/VCR [20]): 42%

CC[C@]1(O)C[C@H]2CN(CCc3c([nH]c4ccccc34)[C@@](C(=O)OC)(c3cc4c(cc3OC)N(C)[C@H]3[C@@](O)(C(=O)NC)[C@H](OC(C)=O)[C@]5(CC)C=CCN6CC[C@]43[C@@H]65)C2)C1.O=S(=O)(O)O
inhibition in vivo at 0.2 mg/kg [21]: 51% | Activity (Mus musculus [22]): Toxic

CC[C@]1(O)C[C@H]2CN(CCc3c([nH]c4ccccc34)[C@@](C(=O)OC)(c3cc4c(cc3OC)N(C)[C@H]3[C@@](O)(C(N)=O)[C@H](OC(C)=O)[C@]5(CC)C=CCN6CC[C@]43[C@@H]65)C2)C1.O=S(=O)(O)O
Activity (CHO [12]): 3% | Activity (CHO [13]): 15% | Activity (CHO [19]): 40% | Activity (Mus musculus [22]): Toxic

CC[C@]1(O)C[C@H]2CN(CCc3c([nH]c4ccccc34)[C@@](C(=O)OC)(c3cc4c(cc3OC)N(C)[C@H]3[C@@](O)(C(=O)NCCCSC)[C@H](O)[C@]5(CC)C=CCN6CC[C@]43[C@@H]65)C2)C1.O=S(=O)(O)O
Activity (Mus musculus [11]): Toxic | inhibition in vivo at 0.2 mg/kg [1]: 0% | Activity (Mus musculus [15]): Toxic | survival at 0.9 mg/kg (B16 [16]): 141% | survival at 0.6 mg/kg (B16 [18]): 101% | inhibition in vivo at 0.1 mg/kg [7]: 0%
